Among the data in ChEMBL document CHEMBL4020830, “Design, Synthesis, and Evaluation of a Novel Series of Indole Sulfonamide Peroxisome Proliferator Activated Receptor (PPAR) α/γ/δ Triple Activators: Discovery of Lanifibranor, a New Antifibrotic Clinical Candidate” (J Med Chem, 2018) are EC50 and Activity values, retold here.

The target in experiment [1] is T1, Peroxisome proliferator-activated receptor alpha (Mus musculus, UniProt P23204).
T1 sequence (P23204 whole entry): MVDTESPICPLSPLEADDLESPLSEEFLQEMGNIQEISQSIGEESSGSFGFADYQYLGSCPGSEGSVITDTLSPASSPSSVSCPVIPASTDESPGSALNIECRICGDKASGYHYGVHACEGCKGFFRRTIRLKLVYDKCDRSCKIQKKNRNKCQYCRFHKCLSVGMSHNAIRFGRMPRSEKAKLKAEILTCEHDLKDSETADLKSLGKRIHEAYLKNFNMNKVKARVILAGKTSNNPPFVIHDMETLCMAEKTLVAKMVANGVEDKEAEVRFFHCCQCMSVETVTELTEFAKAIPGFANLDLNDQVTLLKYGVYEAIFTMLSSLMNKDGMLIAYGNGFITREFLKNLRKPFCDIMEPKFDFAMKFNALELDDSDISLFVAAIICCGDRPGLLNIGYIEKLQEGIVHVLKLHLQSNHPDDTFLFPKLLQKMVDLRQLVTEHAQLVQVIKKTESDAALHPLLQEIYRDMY
Kind of experiment: Transactivation of mouse GAL4-fused PPARalpha LBD expressed in African green monkey COS7 cells co-expressing 5Gal4 pGL3 TK Luc after overnight incubation by luciferase reporter gene assay. The class given is cell-based. The method in brief: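 Cell-based Gal-4 transactivation assay in COS-7 cells transfected with PPARα, PPARδ or PPARγ ligand-binding domain. EC50 and Emax were derived, with Emax as maximum activation in percent of control. EC50s are means of at least two independent experiments performed in triplicate.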

Experiment [2] addresses T2, Peroxisome proliferator-activated receptor gamma (Mus musculus, UniProt P37238).
T2 sequence (P37238 whole entry): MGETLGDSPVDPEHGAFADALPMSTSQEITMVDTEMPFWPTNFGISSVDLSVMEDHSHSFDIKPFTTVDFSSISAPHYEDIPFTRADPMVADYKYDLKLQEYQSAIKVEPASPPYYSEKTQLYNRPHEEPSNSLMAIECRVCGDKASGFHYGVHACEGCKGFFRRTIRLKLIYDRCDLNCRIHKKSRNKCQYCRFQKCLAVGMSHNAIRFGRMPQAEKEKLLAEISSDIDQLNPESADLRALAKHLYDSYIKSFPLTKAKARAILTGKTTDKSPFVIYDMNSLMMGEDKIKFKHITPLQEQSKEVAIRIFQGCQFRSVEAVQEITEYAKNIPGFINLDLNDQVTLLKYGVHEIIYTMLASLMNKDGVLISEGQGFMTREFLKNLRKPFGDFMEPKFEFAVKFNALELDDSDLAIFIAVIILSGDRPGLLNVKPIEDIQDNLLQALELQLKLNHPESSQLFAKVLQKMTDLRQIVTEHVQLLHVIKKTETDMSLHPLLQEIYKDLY
As to the kind of experiment: Transactivation of mouse GAL4-fused PPARgamma LBD expressed in African green monkey COS7 cells co-expressing 5Gal4 pGL3 TK Luc after overnight incubation by luciferase reporter gene assay. (A reporter such as luciferase makes a cellular process visible.)

The target in experiment [3] is T3, Peroxisome proliferator-activated receptor delta (Mus musculus) (UniProt P35396).
T3 sequence (whole entry): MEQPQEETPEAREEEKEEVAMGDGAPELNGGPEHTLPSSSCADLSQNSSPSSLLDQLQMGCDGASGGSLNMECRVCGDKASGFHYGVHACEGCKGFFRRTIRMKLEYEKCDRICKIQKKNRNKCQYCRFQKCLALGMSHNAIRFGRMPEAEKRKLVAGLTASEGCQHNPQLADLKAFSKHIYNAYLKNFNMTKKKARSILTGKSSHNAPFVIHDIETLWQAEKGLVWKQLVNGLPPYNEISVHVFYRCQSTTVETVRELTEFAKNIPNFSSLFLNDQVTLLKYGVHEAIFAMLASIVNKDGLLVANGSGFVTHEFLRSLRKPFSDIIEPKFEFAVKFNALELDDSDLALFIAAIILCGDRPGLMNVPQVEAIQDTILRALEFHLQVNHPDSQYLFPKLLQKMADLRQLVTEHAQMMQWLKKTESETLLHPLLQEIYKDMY
Kind of experiment: Transactivation of PPARdelta in mouse C2C12 cells assessed increase in [14C]oleate beta-oxidation at 3 uM preincubated for 48 hrs followed by [14C]oleate addition during last 2 hrs of incubation period relative to control. The class given is cell-based. The method in brief:
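Fatty acid beta-oxidation was used as the functional read-out. PPARα activity was tested in human hepatoma HuH7 cells and PPARδ activity in mouse myoblast C2C12 cells, at 1, 3, 10 and 30 µM. Values are % beta-oxidation, mean of at least 2 independent experiments run in triplicate, with single-experiment values flagged.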

Experiment [4] has as its target T4, Peroxisome proliferator-activated receptor delta (Mus musculus, UniProt P35396).
T4 sequence (P35396 whole entry): T3 sequence (whole entry)
As to the kind of experiment: Transactivation of mouse GAL4-fused PPARdelta LBD expressed in African green monkey COS7 cells co-expressing 5Gal4 pGL3 TK Luc after overnight incubation by luciferase reporter gene assay. The class given is cell-based.

In experiment [5] the target is T5, Peroxisome proliferator-activated receptor gamma (Homo sapiens, UniProt P37231).
T5 sequence (P37231 whole entry): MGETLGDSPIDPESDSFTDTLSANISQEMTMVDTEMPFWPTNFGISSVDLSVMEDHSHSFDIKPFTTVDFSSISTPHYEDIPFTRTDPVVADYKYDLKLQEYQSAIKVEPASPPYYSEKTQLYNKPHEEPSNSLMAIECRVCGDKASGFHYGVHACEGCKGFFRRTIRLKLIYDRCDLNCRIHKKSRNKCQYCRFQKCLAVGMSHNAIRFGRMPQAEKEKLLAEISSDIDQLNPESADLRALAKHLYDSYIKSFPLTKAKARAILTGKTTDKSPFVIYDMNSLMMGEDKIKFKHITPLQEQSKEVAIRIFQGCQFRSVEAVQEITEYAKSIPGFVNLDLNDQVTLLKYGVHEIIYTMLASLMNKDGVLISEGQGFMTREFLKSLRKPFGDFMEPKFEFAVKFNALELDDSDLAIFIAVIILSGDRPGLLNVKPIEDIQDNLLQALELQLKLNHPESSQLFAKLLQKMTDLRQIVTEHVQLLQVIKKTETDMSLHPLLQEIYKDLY

The subject of experiment [6] is Mus musculus. As to the kind of experiment: Reduction in plasma triglyceride level in C57Bl6/J mouse model of CCl4-induced liver fibrosis at 3 to 30 mg/kg, po qd for 3 weeks. The class given is functional, organism-based. In short, it runs like this: (§1)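 CCl4-induced liver fibrosis mice were dosed orally once daily at 3, 10 or 30 mg/kg for 3 weeks. Controls were CCl4-vehicle, vehicle oil and saline-injected groups. Liver collagen was scored by picrosirius red staining of histological sections. Plasma triglycerides and adiponectin were also measured. Analysis was one-way ANOVA with Dunnett's test.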

Experiment [7] deals with Mus musculus. Kind of experiment: Antifibrotic activity in C57Bl6/J mouse model of CCl4-induced liver fibrosis assessed as decrease in collagen deposition in liver administered po qd for 3 weeks by picrosirius red staining based assay. The class given is functional, organism-based. In short, it runs like this:
as §1

For experiment [8], the system named is Mus musculus. Kind of experiment: Hypolipidemic activity in C57BL/Ks mouse model of diabetic dyslipidemia assessed as decrease in plasma triglyceride level at 10 mg/kg, po qd administered via gavage for 10 days measured 4 hrs post last dose. The class given is functional, organism-based. The method in brief:
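Homozygous male C57BL/Ks-db (db/db) mice were gavaged once daily at 10 or 30 mg/kg, for 5 or 10 days. Retro-orbital blood was drawn before treatment and 4 h after the last gavage. Glucose and triglycerides were measured in serum. Results are expressed as % variation on the final day versus the control group. Analysis was one-way ANOVA with Dunnett's test.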

Calls of active or inactive are those of the source. The calls are words filed in the database; no cut-off is given here.

By EC50 is commonly meant the concentration at which the effect is half-maximal. As to `O=C(O)CCCc1cc2cc(Cl)ccc2n1S(=O)(=O)c1ccc2ncsc2c1` [LANIFIBRANOR], the 50% effective concentration (EC50) stood at 366 nM in experiment [1], 202 nM in experiment [2], 1560 nM in experiment [4] and 3410 nM in experiment [5]. Moreover, the figures for the Activity in experiment [3] and in experiment [7] were 37% and “Dose-dependent effect”, respectively. The outcome in experiment [6] was Active.
As to `O=C(O)CCc1cc2cc(Cl)ccc2n1S(=O)(=O)c1ccccc1`, the outcome in experiment [8] was inactive.
